Columns and labels:
E. coli GroEL/ES [1] = target: T1, E. coli GroEL/ES (Escherichia coli, UniProt P0A6F5); test: (§1) Inhibition of Escherichia coli GroEL/GroES using Escherichia coli GroEL expressed in Escherichia coli DH5alpha cells and Escherichia coli GroES expressed in Escherichia coli BL21(DE3) cells assessed as inhibition of denatured rhodanese refolding by measuring reduction in thiocyanate production incubated for 60 mins by micro plate reader analysis
Summary of the method: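 Urea-denatured rhodanese bound to GroEL/GroES in folding buffer containing thiosulfate. After 60 min at 37°C, thiocyanate reaction (KCN, thiosulfate, phosphate) run, then formaldehyde quench and ferric nitrate added. Fe(SCN)3 read at 460 nm after 15 min RT, with protein-free baseline plates.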

E. coli GroEL/ES [2] = target: T1, E. coli GroEL/ES; test: Inhibition of Escherichia coli GroEL/GroES using Escherichia coli GroEL expressed in Escherichia coli DH5alpha cells and Escherichia coli GroES expressed in Escherichia coli BL21(DE3) cells assessed as reduction in native refolded rhodanese-mediated thiocyanate production by micro plate reader analysis
E. coli GroEL/ES [3] = target: T1, E. coli GroEL/ES; test: Inhibition of Escherichia coli GroEL/GroES using Escherichia coli GroEL expressed in Escherichia coli DH5alpha cells and Escherichia coli GroES expressed in Escherichia coli BL21(DE3) cells assessed as reduction in pig heart native refolded MDH-mediated NADH production by micro plate reader analysis
Summary of the method: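 Native MDH counter-screen. GroEL/ES-dMDH refolding run 60 min at 37°C, then EDTA-quenched without compound. IC50 averaged from at least triplicate.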

E. coli GroEL/ES [4] = target: T1, E. coli GroEL/ES; test: as §1, with “pig heart MDH” for “rhodanese”, “NADH” for “thiocyanate”
Summary of the method: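 Denatured MDH (guanidine-HCl/DTT, 30 min RT) bound to GroEL with GroES in Tris pH 7.4, KCl, MgCl2, DTT buffer. 60 min at 37°C, EDTA quench to 100 mM. Refolded MDH activity read with mesoxalate/NADH at 340 nm. Log-averaged IC50 from replicates.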

E. coli GroEL/ES [5] = target: T1, E. coli GroEL/ES; test: Inhibition of Escherichia coli GroEL/GroES using Escherichia coli GroEL expressed in Escherichia coli DH5alpha cells and Escherichia coli GroES expressed in Escherichia coli BL21(DE3) cells assessed as reduction in denatured pig heart MDH ATPase activity by malachite green dye based assay
Escherichia coli [6] = test: Antibacterial activity against Escherichia coli DH5alpha assessed as reduction in bacterial growth incubated for 6 to 8 hrs; assay type: functional, organism-based; conditions: DH5[alpha]
Escherichia coli [7] = test: Antibacterial activity against acrB-deficient Escherichia coli MC4100 assessed as reduction in bacterial growth incubated for 6 to 8 hrs; assay type: functional, organism-based
Escherichia coli [8] = test: Antibacterial activity against Escherichia coli SM101 assessed as reduction in bacterial growth incubated for 12 hrs by UV-Vis spectrophotometric analysis; assay type: functional, organism-based; conditions: SM101, 12 h
Bacillus subtilis = test: Antibacterial activity against Bacillus subtilis 168 assessed as reduction in bacterial growth incubated for 6 to 8 hrs; assay type: functional, organism-based; conditions: subsp. subtilis str. 168
Enterococcus faecium = test: Antibacterial activity against multidrug resistant Enterococcus faecium NCTC 7171 (ATCC 19434) assessed as reduction in bacterial growth incubated for 6 to 8 hrs; assay type: functional, organism-based
Summary of the method: (§2)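 Broth proliferation assay. S. aureus and MRSA grown in ATCC Medium 18, other pathogens in Brain Heart Infusion. Stagnant incubation at 37°C under breathable seal. OD600 read at mid-log (6-8 h) and corrected with bacteria-free baseline plates. EC50 by variable-slope nonlinear fit, at least triplicate.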

Staphylococcus aureus [9] = test: Antibacterial activity against methicillin resistant Staphylococcus aureus subsp. aureus HPV107 (ATCC BAA-44) assessed as reduction in bacterial growth incubated for 6 to 8 hrs; assay type: functional, organism-based; summary of the method: as §2
HSP60/HSP10 [10] = target: T2, HSP60/HSP10 (Homo sapiens, UniProt P10809); test: Inhibition of human HSP60/HSP10 expressed in Escherichia coli Rosetta2(DE3) cells assessed as inhibition of denatured pig heart MDH refolding by measuring reduction in NADH production incubated for 60 mins by micro plate reader analysis
T2 sequence (P10809 whole entry): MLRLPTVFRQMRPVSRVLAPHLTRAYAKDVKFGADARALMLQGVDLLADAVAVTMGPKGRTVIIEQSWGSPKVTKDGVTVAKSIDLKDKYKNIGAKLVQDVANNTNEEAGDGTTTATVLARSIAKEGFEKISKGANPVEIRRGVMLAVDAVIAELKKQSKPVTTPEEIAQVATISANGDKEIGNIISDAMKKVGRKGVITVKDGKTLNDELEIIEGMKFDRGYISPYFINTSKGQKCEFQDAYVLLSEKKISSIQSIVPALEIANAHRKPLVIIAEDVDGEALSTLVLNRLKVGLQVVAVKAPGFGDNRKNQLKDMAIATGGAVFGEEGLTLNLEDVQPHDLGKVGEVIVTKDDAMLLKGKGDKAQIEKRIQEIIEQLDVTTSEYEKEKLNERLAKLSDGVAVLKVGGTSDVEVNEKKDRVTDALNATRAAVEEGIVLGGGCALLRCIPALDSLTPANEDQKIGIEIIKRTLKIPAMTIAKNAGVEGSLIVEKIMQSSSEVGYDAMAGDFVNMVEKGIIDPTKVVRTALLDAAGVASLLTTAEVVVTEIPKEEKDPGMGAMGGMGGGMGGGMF
T2 sequence (P61604 whole entry, further chain): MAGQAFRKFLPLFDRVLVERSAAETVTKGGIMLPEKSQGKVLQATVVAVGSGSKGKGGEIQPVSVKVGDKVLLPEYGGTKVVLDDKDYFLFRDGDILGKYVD
Summary of the method: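 Pig heart MDH was denatured in guanidine-HCl (dMDH) and complexed with HSP60, then HSP10, in Tris pH 7.4/KCl/MgCl2/DTT buffer. EDTA quench (100 mM final); refolded MDH activity was followed with mesoxalate/NADH at 340 nm.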

HSP60/HSP10 [11] = target: T2, HSP60/HSP10; test: Inhibition of human HSP60/HSP10 expressed in Escherichia coli Rosetta2(DE3) cells assessed as reduction in denatured pig heart MDH ATPase activity by malachite green dye based assay
[12] = Cytotoxicity against human THLE3 cells assessed as reduction in cell viability after 48 hrs by alamar blue assay; assay type: cell-based; conditions: THLE3, 48 h
HEK293 = test: Cytotoxicity against HEK293 cells assessed as reduction in cell viability after 48 hrs by alamar blue assay; assay type: cell-based; conditions: Homo sapiens, HEK293, 48 h
[13] = system: Klebsiella pneumoniae subsp. pneumoniae; test: Antibacterial activity against multidrug resistant Klebsiella pneumoniae subsp. pneumoniae NCTC 9633 (ATCC 13883) assessed as reduction in bacterial growth incubated for 6 to 8 hrs; assay type: functional, organism-based; summary of the method: as §2
Acinetobacter baumannii = test: Antibacterial activity against multidrug resistant Acinetobacter baumannii 2208 (ATCC 19606) assessed as reduction in bacterial growth incubated for 6 to 8 hrs; assay type: functional; summary of the method: as §2
Pseudomonas aeruginosa = test: Antibacterial activity against multidrug resistant Pseudomonas aeruginosa NCTC 10332 (ATCC 10145) assessed as reduction in bacterial growth incubated for 6 to 8 hrs; assay type: functional, organism-based; summary of the method: as §2
Enterobacter cloacae = test: Antibacterial activity against multidrug resistant Enterobacter cloacae subsp. cloacae CDC 442-68 (ATCC 13047) assessed as reduction in bacterial growth incubated for 6 to 8 hrs; assay type: functional, organism-based; summary of the method: as §2
Staphylococcus aureus [14] = test: Antibacterial activity against methicillin susceptible Staphylococcus aureus subsp. aureus Seattle 1945 (ATCC 25923) assessed as reduction in bacterial growth incubated for 6 to 8 hrs

T1 sequence (P0A6F5 whole entry, looked up): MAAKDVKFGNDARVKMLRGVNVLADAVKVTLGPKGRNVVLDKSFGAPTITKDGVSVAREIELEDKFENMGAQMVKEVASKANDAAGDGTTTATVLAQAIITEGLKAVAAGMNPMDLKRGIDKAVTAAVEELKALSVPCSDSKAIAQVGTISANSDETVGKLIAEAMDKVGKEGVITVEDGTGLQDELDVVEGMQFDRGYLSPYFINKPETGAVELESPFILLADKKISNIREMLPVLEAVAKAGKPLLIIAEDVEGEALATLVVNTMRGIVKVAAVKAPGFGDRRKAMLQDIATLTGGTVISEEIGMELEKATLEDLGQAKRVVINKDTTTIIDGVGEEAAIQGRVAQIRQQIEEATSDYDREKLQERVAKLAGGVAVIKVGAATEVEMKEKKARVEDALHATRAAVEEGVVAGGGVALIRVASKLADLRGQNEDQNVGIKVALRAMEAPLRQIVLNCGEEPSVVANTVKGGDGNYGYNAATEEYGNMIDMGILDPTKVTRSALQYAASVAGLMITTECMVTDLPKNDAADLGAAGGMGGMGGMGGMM

| Structure (SMILES) | IC50 (E. coli GroEL/ES [1]) [nM] | IC50 (E. coli GroEL/ES [2]) [µM] | IC50 (E. coli GroEL/ES [3]) [µM] | IC50 (E. coli GroEL/ES [4]) [µM] | IC50 (E. coli GroEL/ES [5]) [µM] | EC50 (Escherichia coli [6]) [µM] | EC50 (Escherichia coli [7]) [µM] | EC50 (Escherichia coli [8]) [µM] | EC50 (Bacillus subtilis) [µM] | EC50 (Enterococcus faecium) [µM] | EC50 (Staphylococcus aureus [9]) [µM] | IC50 (HSP60/HSP10 [10]) [µM] | IC50 (HSP60/HSP10 [11]) [µM] | EC50 [12] [µM] | EC50 (HEK293) [µM] | EC50 [13] [µM] | EC50 (Acinetobacter baumannii) [µM] | EC50 (Pseudomonas aeruginosa) [µM] | EC50 (Enterobacter cloacae) [µM] | EC50 (Staphylococcus aureus [14]) [µM] |
| --- | --- | --- | --- | --- | --- | --- | --- | --- | --- | --- | --- | --- | --- | --- | --- | --- | --- | --- | --- | --- |
| Cc1ccc(S(=O)(=O)Nc2ccc(-c3nc4ccc(NS(=O)(=O)c5ccc(C)cc5)cc4[nH]3)cc2)cc1 | 30000 | > 100 | > 62.5 | 7.5 | 119 | > 100 | > 100 | > 100 | > 100 | > 100 | > 100 | 89 | 106 | 29 | 34 | > 100 | > 100 | > 100 | > 100 | > 100 |
| O=C(Nc1cc([N+](=O)[O-])ccc1O)c1ccc2c(c1)C(=O)N(Cc1ccccc1)C2=O | 28000 | > 100 | > 62.5 | 24 | 187 | > 100 | > 100 | > 100 | > 100 | > 100 | 15 | 38 | > 250 | > 100 | > 100 | > 100 | > 100 | 85 | > 100 | > 100 |
| Nc1nnc(SCC(=O)c2ccc(-c3ccccc3)cc2)s1 | 79000 | – | > 62.5 | – | 107 | > 100 | > 100 | > 100 | > 100 | > 100 | > 100 | > 100 | > 250 | > 100 | > 100 | > 100 | > 100 | > 100 | > 100 | > 100 |
| CNC(=O)Oc1c(Br)cc2sc(=O)oc2c1Br | 890 | 5.3 | > 62.5 | 2.6 | > 250 | > 100 | > 100 | > 100 | 43 | > 100 | 74 | 1.8 | > 250 | > 100 | > 100 | > 100 | > 100 | > 100 | > 100 | 45 |
| O=C(/C=C/c1ccc([N+](=O)[O-])cc1)c1ccc(O)c(O)c1 | 830 | 12 | > 62.5 | 1.2 | 216 | > 100 | > 100 | 48 | > 100 | > 100 | 40 | 5.2 | > 250 | 9.9 | 12 | > 100 | > 100 | > 100 | > 100 | 23 |
| COC(=O)c1ccc(-c2ccc(/C=C3/SC(=S)NC3=O)o2)cc1 | 3000 | 8.1 | > 62.5 | 4.8 | > 250 | > 100 | > 100 | 7.6 | 16 | > 100 | 1.5 | 16 | > 250 | 41 | 44 | > 100 | > 100 | > 100 | > 100 | 13 |
| O=C(CC1Nc2cccc3cccc(c23)NC1=O)Nc1cccc([N+](=O)[O-])c1 (configuration not stated) | 11000 | 10 | > 62.5 | 42 | 217 | > 100 | > 100 | 68 | 72 | 15 | 54 | > 100 | > 250 | 61 | 62 | > 100 | > 100 | > 100 | > 100 | 84 |
| Nc1ccc(Nc2nc(-c3ccc(O)c(O)c3)cs2)cc1 | 1700 | – | > 62.5 | 2.7 | > 250 | > 100 | > 100 | 84 | > 100 | > 100 | > 100 | 10 | > 250 | > 100 | 98 | > 100 | 81 | > 100 | > 100 | > 100 |
| O=C1/C(=C/c2ccc(O)c(O)c2)SC(=S)N1c1ccc(O)cc1 | 580 | 14 | > 62.5 | 0.69 | > 250 | > 100 | 92 | 27 | 25 | 90 | 9.1 | 4.9 | > 250 | 16 | 23 | > 100 | 58 | > 100 | > 100 | 14 |
| O=C(/C=C/c1cccc([N+](=O)[O-])c1)c1ccc(NC(=O)c2ccco2)cc1 | 1400 | > 100 | > 62.5 | 0.93 | 80 | > 100 | > 100 | 76 | > 100 | > 100 | > 100 | 1.6 | > 250 | > 100 | > 100 | > 100 | > 100 | > 100 | > 100 | > 100 |
| O=C(/C=C/c1ccco1)c1ccc(NC(=O)c2cccs2)cc1 | 2300 | > 100 | > 62.5 | 3.6 | > 250 | > 100 | > 100 | > 100 | > 100 | > 100 | 61 | 8.2 | > 250 | 34 | 55 | > 100 | > 100 | > 100 | > 100 | > 100 |
